Experimental data from different studies.
Protocols differ between the studies behind these lines. pKi: −log10 of the molar value.
ADRA1A: Alpha-1A adrenergic receptor (ADRA1A, Homo sapiens, UniProt P35348)
Tspo: Translocator protein (Tspo, Rattus norvegicus, UniProt P16257)
SQLE: Squalene monooxygenase (SQLE, Homo sapiens, UniProt Q14534)

Structure (SMILES)	target	observed	mode	method	cell line	pH	pKi
COc1ccc(Cl)cc1N1CCN(Cc2cccnc2Oc2ccc(-c3c(C)c(=O)[nH]c(=O)n3C)c(C)c2)CC1	ADRA1A	ligand displacement	–	radioligand	–	–	6.45
COc1cc2c3c(c1OC)-c1c(OC)ccc(N4CCOCC4)c1CC3N(C)CC2 (stereo not shown)	ADRA1A	cell-free assay	–	radioligand	–	–	6.19
Cc1cc(Oc2ncccc2CN2CCN(c3ccccc3Cl)CC2)ccc1-c1c(C)c(=O)[nH]c(=O)n1C	ADRA1A	ligand displacement	–	radioligand	–	–	6.03
O=C[C@H](O)[C@@H](O)[C@H](O)[C@H](O)COP(=O)(O)O	Hexokinase HKDC1 (Homo sapiens, UniProt Q2TB90)	enzyme activity	inhibitor	–	–	pH 8	2.47
COc1cc2c3c(c1OC)-c1c(OC)ccc(-c4ccc(C#N)cc4)c1CC3N(C)CC2 (stereo not shown)	ADRA1A	cell-free assay	–	radioligand	–	–	6.49
Cc1cc(Oc2ncccc2CN2CCN(CCc3ccccc3)CC2)ccc1-c1c(C)c(=O)[nH]c(=O)n1C	ADRA1A	ligand displacement	–	radioligand	–	–	6.53
COc1cc(O)c2c(c1)oc(=O)c1c3cc(O)c(O)cc3oc21	Alpha-glucosidase MAL12 (MAL12, Saccharomyces cerevisiae S288c, UniProt P53341)	enzyme activity	inhibitor	–	–	–	4.52
Cc1cc(Oc2ncccc2CN2CCN(c3ccccc3[N+](=O)[O-])CC2)ccc1-c1c(C)c(=O)[nH]c(=O)n1C	ADRA1A	ligand displacement	–	radioligand	–	–	5.70
CCOC(=O)[C@@]12C[C@@H]1[C@@H](n1cnc3c(NCc4cccc(Cl)c4)nc(C#Cc4ccc(Cl)s4)nc31)[C@H](O)[C@@H]2O	Tspo	cell-free assay	–	radioligand	–	–	6.29
Cc1cc(Oc2ncccc2CN2CCN(c3cccc(Cl)c3Cl)CC2)ccc1-c1c(C)c(=O)[nH]c(=O)n1C	ADRA1A	ligand displacement	–	radioligand	–	–	5.71
N#Cc1ccc2c(c1)N(CCCN1CCC(O)CC1)c1ccccc1S2	SQLE	enzyme activity	inhibitor	–	–	–	6.16
O=c1cc(-c2ccc(O)cc2)oc2cc(O[C@@H]3O[C@H](CO)[C@@H](O)[C@H](O)[C@H]3O)cc(O)c12	SQLE	enzyme activity	inhibitor	–	–	–	6.18
CCN(CC)C(C)CN1c2ccccc2Sc2ccccc21 (stereo not shown)	SQLE	enzyme activity	inhibitor	–	–	–	6.19
OC[C@@]12C[C@@H]1[C@@H](n1cnc3c(NC(C4CCC4)C4CCC4)nc(C#Cc4ccc(Cl)s4)nc31)[C@H](O)[C@@H]2O	Tspo	cell-free assay	–	radioligand	–	–	6.17
C=CC(=O)N1C[C@H](Nc2ncnc3[nH]ccc23)CC[C@@H]1C	Solute carrier family 22 member 6 (SLC22A6, Homo sapiens, UniProt Q4U2R8)	transporter uptake	inhibitor	–	HEK293	pH 7.4	3.81
COc1cc(C2Oc3cc([C@H]4Oc5cc(O)cc(O)c5C(=O)[C@@H]4O)ccc3OC2CO)ccc1O (stereo partly shown)	SQLE	enzyme activity	inhibitor	–	–	–	5.85
